In test [1] the target is Mitogen-activated protein kinase kinase kinase 11 (Homo sapiens) (UniProt Q16584). As to the kind of experiment: Inhibition of MLK3 assessed as residual activity at 10 uM. The essentials:
(§1)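 Panel screen by radioactive kinase assay at a single inhibitor concentration. Score is the percent activity remaining relative to DMSO controls (100%).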

Test [2] addresses T1, Serine/threonine-protein kinase STK11 (Homo sapiens) (UniProt Q15831).
T1 sequence (whole entry): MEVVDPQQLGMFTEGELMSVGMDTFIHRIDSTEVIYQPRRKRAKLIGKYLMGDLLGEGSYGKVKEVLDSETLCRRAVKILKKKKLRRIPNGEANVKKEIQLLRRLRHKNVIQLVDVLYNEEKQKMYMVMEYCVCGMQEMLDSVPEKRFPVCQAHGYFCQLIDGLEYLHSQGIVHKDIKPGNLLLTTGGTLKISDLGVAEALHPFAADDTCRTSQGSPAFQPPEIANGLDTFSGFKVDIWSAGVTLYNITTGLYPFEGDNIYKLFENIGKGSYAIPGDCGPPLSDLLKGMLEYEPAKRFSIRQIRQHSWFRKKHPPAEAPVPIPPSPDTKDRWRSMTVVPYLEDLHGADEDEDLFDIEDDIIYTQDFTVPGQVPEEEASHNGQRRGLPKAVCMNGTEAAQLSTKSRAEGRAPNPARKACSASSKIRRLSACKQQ
Briefly: Inhibition of LKB1 assessed as residual activity at 10 uM. The gist of the method:
(§2)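 Kinase panel screen run as a radioactive activity assay at single compound concentration. Score reported as percent activity remaining relative to DMSO controls (100%).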

Test [3] deals with T2, Inhibitor of nuclear factor kappa-B kinase subunit beta (Homo sapiens) (UniProt O14920).
T2 sequence (whole entry): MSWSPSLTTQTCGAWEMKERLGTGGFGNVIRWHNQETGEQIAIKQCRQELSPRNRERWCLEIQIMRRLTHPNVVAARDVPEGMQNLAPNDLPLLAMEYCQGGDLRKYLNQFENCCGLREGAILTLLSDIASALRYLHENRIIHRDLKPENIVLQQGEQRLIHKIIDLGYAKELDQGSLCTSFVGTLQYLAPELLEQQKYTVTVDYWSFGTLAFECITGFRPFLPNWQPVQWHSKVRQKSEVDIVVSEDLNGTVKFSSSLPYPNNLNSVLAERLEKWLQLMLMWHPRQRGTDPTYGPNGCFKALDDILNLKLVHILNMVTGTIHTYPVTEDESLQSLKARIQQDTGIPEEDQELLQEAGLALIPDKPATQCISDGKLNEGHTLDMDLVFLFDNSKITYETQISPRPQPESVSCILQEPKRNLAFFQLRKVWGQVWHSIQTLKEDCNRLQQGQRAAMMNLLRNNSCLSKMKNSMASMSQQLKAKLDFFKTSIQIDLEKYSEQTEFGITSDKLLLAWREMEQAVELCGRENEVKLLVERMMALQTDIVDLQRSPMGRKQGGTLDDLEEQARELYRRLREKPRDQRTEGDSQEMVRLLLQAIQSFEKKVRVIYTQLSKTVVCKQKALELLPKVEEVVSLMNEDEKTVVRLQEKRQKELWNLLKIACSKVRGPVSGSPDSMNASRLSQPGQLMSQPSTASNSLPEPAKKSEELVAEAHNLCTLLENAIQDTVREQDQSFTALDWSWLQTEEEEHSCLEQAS
As to the kind of experiment: Inhibition of IKK-beta assessed as residual activity at 10 uM. The essentials: as §2

Test [4] addresses T3, NUAK family SNF1-like kinase 1 (Homo sapiens) (UniProt O60285).
T3 sequence (whole entry): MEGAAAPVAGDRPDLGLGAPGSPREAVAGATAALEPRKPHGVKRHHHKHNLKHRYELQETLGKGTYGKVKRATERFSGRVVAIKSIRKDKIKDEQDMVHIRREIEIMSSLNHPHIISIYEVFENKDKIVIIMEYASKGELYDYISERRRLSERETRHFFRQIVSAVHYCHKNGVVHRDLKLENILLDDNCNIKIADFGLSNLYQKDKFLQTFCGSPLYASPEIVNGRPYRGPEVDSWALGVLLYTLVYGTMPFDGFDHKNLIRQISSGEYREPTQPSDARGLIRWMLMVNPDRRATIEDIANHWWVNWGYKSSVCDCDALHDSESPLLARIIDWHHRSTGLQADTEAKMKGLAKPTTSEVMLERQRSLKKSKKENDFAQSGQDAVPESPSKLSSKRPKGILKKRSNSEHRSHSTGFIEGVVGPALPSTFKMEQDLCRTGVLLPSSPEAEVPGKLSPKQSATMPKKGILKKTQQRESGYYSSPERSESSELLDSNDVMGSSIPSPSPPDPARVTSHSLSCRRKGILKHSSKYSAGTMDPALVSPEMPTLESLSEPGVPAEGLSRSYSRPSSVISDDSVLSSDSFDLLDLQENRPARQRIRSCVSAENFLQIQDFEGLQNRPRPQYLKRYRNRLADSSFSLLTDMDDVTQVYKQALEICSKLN
Briefly: Inhibition of NUAK1 assessed as residual activity at 10 uM. The gist of the method:
as §1

Test [5] addresses T4, Serine/threonine-protein kinase TBK1 (Homo sapiens) (UniProt Q9UHD2).
T4 sequence (whole entry): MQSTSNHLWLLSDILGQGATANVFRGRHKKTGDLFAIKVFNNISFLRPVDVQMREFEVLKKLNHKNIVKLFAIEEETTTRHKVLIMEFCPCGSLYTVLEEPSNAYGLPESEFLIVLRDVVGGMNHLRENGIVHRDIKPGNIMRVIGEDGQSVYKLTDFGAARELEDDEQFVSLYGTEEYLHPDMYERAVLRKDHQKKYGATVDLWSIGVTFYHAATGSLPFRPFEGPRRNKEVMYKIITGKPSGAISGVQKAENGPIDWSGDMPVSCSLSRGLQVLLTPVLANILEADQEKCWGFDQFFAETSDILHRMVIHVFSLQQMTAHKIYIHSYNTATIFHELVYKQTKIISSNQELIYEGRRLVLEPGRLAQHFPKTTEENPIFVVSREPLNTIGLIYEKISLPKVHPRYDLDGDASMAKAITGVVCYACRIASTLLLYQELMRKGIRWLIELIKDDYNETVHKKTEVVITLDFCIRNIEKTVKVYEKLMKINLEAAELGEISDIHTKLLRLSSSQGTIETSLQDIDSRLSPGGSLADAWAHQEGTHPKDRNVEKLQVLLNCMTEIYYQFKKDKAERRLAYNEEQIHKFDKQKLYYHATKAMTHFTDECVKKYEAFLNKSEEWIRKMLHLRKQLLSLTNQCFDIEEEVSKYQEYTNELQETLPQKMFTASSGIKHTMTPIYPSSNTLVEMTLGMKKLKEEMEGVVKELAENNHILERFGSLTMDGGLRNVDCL
Briefly: Inhibition of TBK1 assessed as residual activity at 10 uM. The essentials: as §1

Test [6] has as its target Dual specificity mitogen-activated protein kinase kinase 1 (Homo sapiens) (UniProt Q02750). As to the kind of experiment: Inhibition of MKK1 assessed as residual activity at 10 uM. The essentials:
as §2

Chain of Mitogen-activated protein kinase kinase kinase 11 (Homo sapiens) (Q16584 whole entry, looked up): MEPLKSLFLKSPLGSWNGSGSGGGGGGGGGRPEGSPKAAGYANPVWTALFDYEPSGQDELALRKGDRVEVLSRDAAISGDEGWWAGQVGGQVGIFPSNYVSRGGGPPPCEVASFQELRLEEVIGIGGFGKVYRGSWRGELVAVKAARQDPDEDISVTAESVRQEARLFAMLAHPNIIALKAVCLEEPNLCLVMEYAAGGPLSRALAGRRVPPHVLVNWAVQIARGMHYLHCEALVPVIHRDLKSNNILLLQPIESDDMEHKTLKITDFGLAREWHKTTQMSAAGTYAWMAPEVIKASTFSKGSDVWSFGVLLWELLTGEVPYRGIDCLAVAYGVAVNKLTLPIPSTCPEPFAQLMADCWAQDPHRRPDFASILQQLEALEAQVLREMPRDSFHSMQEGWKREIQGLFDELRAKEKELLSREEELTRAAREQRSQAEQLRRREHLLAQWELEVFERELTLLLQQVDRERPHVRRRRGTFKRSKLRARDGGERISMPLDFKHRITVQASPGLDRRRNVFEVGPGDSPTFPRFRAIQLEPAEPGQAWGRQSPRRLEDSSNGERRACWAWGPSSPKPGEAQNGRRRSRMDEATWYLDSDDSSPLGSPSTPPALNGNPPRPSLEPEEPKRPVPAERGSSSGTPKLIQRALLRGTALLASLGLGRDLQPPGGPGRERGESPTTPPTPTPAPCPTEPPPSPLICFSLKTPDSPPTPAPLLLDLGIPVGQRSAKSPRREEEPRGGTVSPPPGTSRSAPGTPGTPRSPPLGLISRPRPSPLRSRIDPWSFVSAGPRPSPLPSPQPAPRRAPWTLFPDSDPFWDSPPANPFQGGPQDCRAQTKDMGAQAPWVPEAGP
Chain of Dual specificity mitogen-activated protein kinase kinase 1 (Homo sapiens) (Q02750 whole entry): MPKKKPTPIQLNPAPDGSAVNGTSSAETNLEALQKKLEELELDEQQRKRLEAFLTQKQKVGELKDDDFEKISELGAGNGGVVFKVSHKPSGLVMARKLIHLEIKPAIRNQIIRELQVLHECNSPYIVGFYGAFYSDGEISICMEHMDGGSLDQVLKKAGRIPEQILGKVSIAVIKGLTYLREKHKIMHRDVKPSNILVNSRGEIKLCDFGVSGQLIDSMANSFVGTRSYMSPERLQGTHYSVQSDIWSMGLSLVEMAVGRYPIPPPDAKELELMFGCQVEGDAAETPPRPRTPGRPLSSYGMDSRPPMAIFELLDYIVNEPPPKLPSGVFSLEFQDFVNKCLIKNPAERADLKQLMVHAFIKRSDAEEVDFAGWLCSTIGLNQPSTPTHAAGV

As to `CN1CCN(CCC(=O)Nc2ccc3c(C#N)cnc(Nc4cccc(Br)c4)c3c2)CC1`, the Activity worked out at 87% in test [1]; 100% in test [2]; 88% in test [3]; 94% in test [4]; 87% in test [5]; 79% in test [6].
As to `CN(C)CCCC(=O)Nc1ccc2c(C#N)cnc(Nc3cccc(Br)c3)c2c1`, the Activity turned out to be 100% in test [1]; 100% in test [2]; 84% in test [3]; 86% in test [4]; 99% in test [5]; 100% in test [6].
Take `CN(C)C/C=C/C(=O)Nc1ccc2c(C#N)cnc(Nc3cccc(Br)c3)c2c1`: the Activity in test [1] is 86%; in test [2], 99%; in test [3] it was 79%; in test [4] it was 100%; in test [5] it was 82%; in test [6], 47%.

The values are drawn from ChEMBL document CHEMBL1641579, “Synthesis and biological evaluation of 7-substituted-1-(3-bromophenylamino)isoquinoline-4-carbonitriles as inhibitors of myosin light chain kinase and epidermal growth factor receptor” (Bioorg Med Chem, 2011).
